Compounds with a hit are over-represented: about 4.7% of the library has one in this group of screens.
m5-HT2A agonist – activates the mouse 5-HT2A serotonin receptor. AID 624169. activation, % at 7.6 µM. hit rate 0.66% among 360,000. CHO-K1 mHTR2A beta-arrestin complementation, luminescence; percent of 30 µM serotonin response;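 active = activation above a run cutoff, the mean activation of all tested compounds plus 3 SD, cut at about 14% in these data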
MC4R ag barr – activates human MC4R beta-arrestin recruitment | P32245 | U2OS MC4R beta-arrestin complementation, luminescence; percent of melanotan II response, DMSO zero | activation, % at 8.9 µM | hit rate 0.98% among 360,000;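 active = activation above a per-plate cutoff, the mean activation of sample wells on that plate plus 3 SD, cut at about 8% in these data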
Target sequence (P32245 whole entry, looked up): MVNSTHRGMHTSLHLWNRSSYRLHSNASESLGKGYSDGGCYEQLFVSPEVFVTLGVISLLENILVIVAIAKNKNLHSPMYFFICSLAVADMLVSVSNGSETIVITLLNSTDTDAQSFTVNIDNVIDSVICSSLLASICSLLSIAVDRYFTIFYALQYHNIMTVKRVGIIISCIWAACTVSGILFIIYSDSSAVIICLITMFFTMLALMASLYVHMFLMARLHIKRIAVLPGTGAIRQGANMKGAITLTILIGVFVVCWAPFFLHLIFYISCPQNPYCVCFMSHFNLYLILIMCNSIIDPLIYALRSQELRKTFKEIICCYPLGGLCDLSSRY
MC4R antag cAMP – antagonists of human melanocortin 4 receptor (MC4R) | P32245 | MC4R-expressing cells, MTII-stimulated cAMP, LANCE TR-FRET | inhibition, % at 6.5 µM | hit rate 0.48% among 360,000 | AID 540295;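 active = inhibition above its plate's cutoff, the mean of tested wells on that plate plus 3 SD, cut at about 29% in these data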
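Assay system: U2OS cells stably expressing human melanocortin 4 receptor (MC4R) / Dosing: 6.5 µM / Timing: compound 30 min, challenge 1 h, detection 1 h / Measured by: Eu-cAMP/anti-cAMP TR-FRET, emission 671 nm / Replicates: singlicate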
FXN GAA850 act – increases GAA850 frataxin promoter reporter activity; activation, % at 6 µM; HEK293 lucGAA850 FXN promoter luciferase reporter, 24 h; percent of 10 µM SAHA response; hit rate 0.56% among 360,000; AID 540364;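 active = activation above the average of all compounds screened plus 3 SD, cutoff fixed separately per campaign, cut at about 7.5% in these data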
AHR activator – activates the human aryl hydrocarbon receptor | P35869 | AHR-responsive luciferase reporter cells, luminescence | activation, % at 5 µM | hit rate 2.5% among 320,000; in the data active = activation above about 47%
OPRM1 ag – activates human mu opioid receptor in HTR2A counterscreen. AID 624380. hit rate 5.3% among 2,300. U2OS OPRM1 beta-arrestin PathHunter, luminescence; DMSO 0%, DAMGO 9.3 µM 100%. shares compounds with m5-HT2A agonist. activation, % at 9.3 µM;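 active = mean activation above the mean of DMSO-only wells plus 3 SD, cut at about 0.5% in these data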
Target sequence (P35372 whole entry, looked up): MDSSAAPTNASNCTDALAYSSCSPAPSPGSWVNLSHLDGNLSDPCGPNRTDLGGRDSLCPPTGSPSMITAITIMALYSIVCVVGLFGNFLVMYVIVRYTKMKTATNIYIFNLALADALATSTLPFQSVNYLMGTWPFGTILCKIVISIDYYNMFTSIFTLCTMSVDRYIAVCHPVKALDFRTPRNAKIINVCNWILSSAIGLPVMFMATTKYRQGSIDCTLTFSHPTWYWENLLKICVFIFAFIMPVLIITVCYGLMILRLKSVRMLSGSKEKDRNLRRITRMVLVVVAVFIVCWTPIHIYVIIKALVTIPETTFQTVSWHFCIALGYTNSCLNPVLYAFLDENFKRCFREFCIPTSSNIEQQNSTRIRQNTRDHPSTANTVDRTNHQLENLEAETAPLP
m5-HT2A ag conf – confirmation of mouse HTR2A serotonin receptor agonists. shares compounds with m5-HT2A agonist. CHO-K1 PathHunter beta-arrestin recruitment, luminescence; DMSO 0%, 30 µM serotonin 100%. activation, % at 7.6 µM. hit rate 19% among 2,300. AID 624381;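 active = mean activation across triplicates above the hit threshold derived in the original primary screen, cut at about 15% in these data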
Each line names hits and unclear results; the compound was inactive in the other large screens (follow-up assays come after a bar, where shown).

c1cncc(CNc2nc(N3CCOCC3)nc(N3CCOCC3)n2)c1	m5-HT2A agonist 16.4 | OPRM1 ag inactive | m5-HT2A ag conf inactive
Cc1ccc(Cl)c(NC(=O)COC(=O)c2nn(-c3ccccc3)cc2O)c1Cl	none
COc1ccccc1CNS(=O)(=O)c1c(C)nc2scc(C)n2c1=O	m5-HT2A agonist 15 | OPRM1 ag inactive | m5-HT2A ag conf inactive
Cc1ccc(CNC(=O)CCc2cn(C)c3ccccc23)cc1	none
COc1ccc(NC(=O)CSc2ccc(-c3ccccn3)nn2)cc1OC	m5-HT2A agonist 35 | OPRM1 ag inactive | m5-HT2A ag conf 107
Nc1cc(N)cc(C(=O)c2ccccc2)c1	none (no result: MC4R ag barr, MC4R antag cAMP, FXN GAA850 act, AHR activator)
CC(=O)Nc1ccc(S(=O)(=O)Nc2ccccc2N2CCOCC2)cc1	none
COc1ccc(C2/C=C\CN3CCC[C@H]3C(=O)N2Cc2ccc(F)cc2)cc1 (stereo partly drawn)	none (no result: AHR activator)
Clc1ccccc1CN1CCN(c2ncccn2)CC1	m5-HT2A agonist 28.5 | OPRM1 ag inactive | m5-HT2A ag conf 98.1
O=C(c1[nH]c(C(F)(F)F)nc1-c1ccccc1)N1CCN(c2cccc(C(F)(F)F)n2)CC1	m5-HT2A agonist 14 (no result: MC4R ag barr, MC4R antag cAMP, FXN GAA850 act, AHR activator) | OPRM1 ag inactive | m5-HT2A ag conf inactive
COc1ccc(NS(=O)(=O)c2ccc(C)c(C(=O)NCC(c3ccco3)N(C)C)c2)cc1 (stereo not drawn)	m5-HT2A agonist 16 | OPRM1 ag inactive | m5-HT2A ag conf inactive
COc1ccc2nc(NC(=O)CS(=O)(=O)c3ccc(C)cc3)sc2c1	none
CC12CCC(C(=O)N(CCCCN3CCN(c4ccccn4)CC3)C1=O)C2(C)C (stereo not drawn)	m5-HT2A agonist 28.0 | OPRM1 ag inactive | m5-HT2A ag conf 90.2
CC(=O)/C(N=Nc1ccc(C(=O)O)cc1[N+](=O)[O-])=C(\C)O	none
Cc1ccc(NC(=O)CN(C)S(=O)(=O)c2ccc(Cl)s2)c(O)c1	m5-HT2A agonist 18 | OPRM1 ag inactive | m5-HT2A ag conf inactive
CCN1C(=O)[C@H]2[C@@H](c3ccc(C)cc3)N[C@]3(CCCN(Cc4cccn4C)C3=O)[C@H]2C1=O	m5-HT2A agonist 21 (no result: AHR activator) | OPRM1 ag inactive | m5-HT2A ag conf inactive
c1ccc2nc(N3CCCC3)c(N3CCCCC3)nc2c1	none (no result: AHR activator)
Cc1ccc(N(CC(=O)NC(C)c2ccccc2)S(=O)(=O)c2c(C)noc2C)cc1 (stereo not drawn)	none
COc1ccc(COCC(O)CN2CCc3ccccc3C2)cc1OC (stereo not drawn)	m5-HT2A agonist 21 | OPRM1 ag inactive | m5-HT2A ag conf inactive
CC(C)(O)c1[nH]c2ccc(C(F)(F)F)cc2c1C(C)(C)O	none
CCc1cc[n+](C(C(=S)Nc2cccc(C)c2)=C([O-])c2ccc(C)c([N+](=O)[O-])c2)cc1	m5-HT2A agonist 14.6 (no result: AHR activator) | OPRM1 ag inactive | m5-HT2A ag conf inactive
CCC1CCCCN1C(=O)c1cc(COc2ccc(-n3cncn3)cc2)on1 (stereo not drawn)	none
Cc1nc(SCC(=O)NCCc2ccc(Cl)cc2)nc(C)c1C	m5-HT2A agonist 15 | OPRM1 ag inactive | m5-HT2A ag conf inactive
O=c1c2ccccc2nc(/C=C/c2c[nH]c3ccccc23)n1CCO	m5-HT2A agonist 14.5 | OPRM1 ag inactive | m5-HT2A ag conf inactive
O=C1N2CCCc3cccc(c32)C12Nc1ccccc1S2 (stereo not drawn)	m5-HT2A agonist 20.9 (no result: AHR activator) | OPRM1 ag inactive | m5-HT2A ag conf inactive
CC(=O)c1ccc(C(=O)Nc2nnc(-c3ccc(Cl)cc3)o2)cc1	m5-HT2A agonist 24 | OPRM1 ag inactive | m5-HT2A ag conf inactive
O=C(c1ccco1)N1CCN(CC2CC3C=CC2C3)CC1 (stereo not drawn)	m5-HT2A agonist 21 | OPRM1 ag inactive | m5-HT2A ag conf 76
c1cncc(-c2nc(-c3ccco3)cs2)c1	none
CC(=O)n1cc([C@H]2C=C(C(=O)N3CCN(Cc4ccccc4)CC3)O[C@@H](OCCCCO)C2)c2ccccc21	none
c1ccc(NN=C2c3ccccc3-c3ccccc32)cc1	none (no result: AHR activator)
CCCCN(C(=O)c1cccc(S(=O)(=O)N2CCN(C)CC2)c1)c1c(N)n(CCC)c(=O)[nH]c1=O	m5-HT2A agonist 16.2 | OPRM1 ag inactive | m5-HT2A ag conf inactive
CCOc1ccc(OCCC(=O)N(CC)CC(=O)NCc2cccs2)cc1	none
N/C(=N\OC(=O)c1cccc2ccccc12)c1cccc([N+](=O)[O-])c1	none
CC1CCN(C(=O)C2CCN(C(=O)c3cc4sccc4n3Cc3ccc(F)cc3)CC2)CC1	none
COC(=O)c1sccc1NC(=O)Nc1ccc(C(C)=O)cc1	none (no result: AHR activator)
COc1ccc(CNC(=S)N2CCN(Cc3ccccc3)CC2)cc1	m5-HT2A agonist 19 | OPRM1 ag inactive | m5-HT2A ag conf inactive
S=c1[nH]nc(-c2cccnc2)n1/N=C/C=C/c1ccccc1	m5-HT2A agonist 16.0 | OPRM1 ag inactive | m5-HT2A ag conf inactive
O=C(NCC1CCCO1)c1cn(Cc2ccccc2)nc1-c1ccc(Cl)cc1 (stereo not drawn)	none
CC(=O)c1c(C)oc2c1cc(O)c1ccccc12	none
COc1ccc(Cn2cc3c(-c4ccc(F)cc4)nnc-3c3cc(OC)c(OC)cc32)cc1	none
C=C(C)CN1CCN(S(=O)(=O)c2ccc(C)c(N(C)S(=O)(=O)c3ccc(C)cc3)c2C)CC1	m5-HT2A agonist 22 | OPRM1 ag inactive | m5-HT2A ag conf inactive
O=C(NCC(c1ccco1)N1CCc2ccccc2C1)C(=O)Nc1ccc(F)cc1F (stereo not drawn)	none
COc1ccc(CN2CCN(C(=O)c3ccco3)CC2)cc1	m5-HT2A agonist 25 | OPRM1 ag inactive | m5-HT2A ag conf 103
C(=C\c1ccccc1)/C=N/Nc1nc(N2CCCCC2)nc(N2CCCCC2)n1	none
Cc1oc(-c2cccc(Cl)c2)nc1CS(=O)(=O)CC(=O)NCCCN1CCOCC1	m5-HT2A agonist 25 | OPRM1 ag inactive | m5-HT2A ag conf inactive
CC(O)/C=C/c1ccc2ccccc2n1 (stereo not drawn)	m5-HT2A agonist 19 | OPRM1 ag inactive | m5-HT2A ag conf inactive
O=C(c1ccc(NS(=O)(=O)c2ccccc2)cc1)N1CCCCCC1	m5-HT2A agonist 17 (no result: AHR activator) | OPRM1 ag inactive | m5-HT2A ag conf inactive
COc1cccc(/C=N/NC(=O)c2cccc(N3CCCC3=O)c2)c1	m5-HT2A agonist 15.4 | OPRM1 ag inactive | m5-HT2A ag conf inactive
CN1C(=O)C(c2cn(C)c3ccccc23)(c2cn(C)c3ccccc23)c2cc(Br)ccc21	none (no result: MC4R ag barr, MC4R antag cAMP, FXN GAA850 act, AHR activator)
COc1ccccc1CNC(=O)C[C@H]1CC[C@@H]2[C@H](COC[C@H](O)CN2Cc2ccc3c(c2)OCO3)O1	m5-HT2A agonist 24.9 (no result: MC4R ag barr, MC4R antag cAMP, FXN GAA850 act, AHR activator) | OPRM1 ag inactive | m5-HT2A ag conf inactive
CC(=O)C1=C(C)NC(SCC(=O)c2ccc(Cl)cc2)=C(C#N)C1c1ccco1 (stereo not drawn)	none

Screens from PubChem.
